From PubChem BioAssay
This is a sample that favours compounds with a hit; in the whole collection about 1.8% have one here.
C8 TRAIL sens: sensitizes caspase-8 expressing cells to TRAIL. inhibition (viability loss, TRAIL sensitization), % at 10 µM. hit rate 1% among 360,000. NB7+C8 cells + TRAIL, ATPlite viability luminescence. AID 624354;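 active = compounds causing at least 50% loss of cell viability in the single-dose screen, relative to plate controls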
STAT3 inh: inhibitors of IL-6 induced STAT3 signaling. hit rate 0.89% among 190,000. inhibition, % at 5.5 µM. U3A cells, IL-6 STAT3-luciferase reporter, luminescence; host cell line lacks STAT1. AID 862;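 active = inhibition above the mean inhibition across all screened compounds plus 3 SD, cut at about 44% in these data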;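 also: 0% = DMSO only wells and 100% = 100 µM nifuroxazide control wells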
STAT3 act: activators of IL-6 induced STAT3 signaling; hit rate 0.91% among 190,000; AID 871; activation (% of control), % at 5.6 µM; U3A cells, IL-6 STAT3-luciferase reporter, luminescence; 100% = signal with IL-6 EC80 alone;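 active = activation above the screen-wide mean of compound activation plus 3 SD, cut at about 130% in these data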;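 also: 0% = background luminescence of wells with medium and substrate only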
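Material: human U3A cells carrying STAT3-luciferase construct. Measured by: reporter luminescence signal. Timing: compound 1 h, then IL-6 6 h at 37 °C.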
PPC-1+TRAIL kill: PPC-1 cancer cell killing with TRAIL present; hit rate 0.41% among 220,000; cell killing (% activity), % at 4 µM or 5 µM; PPC-1 cells + TRAIL, ATPLite viability luminescence;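 active = cell killing above 50% in the first pass at 4 µM, then a duplicate retest at 5 µM averaging 50% or more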;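 also: plate controls were cells with TRAIL plus DMSO for no effect and medium-only wells lacking cells for full effect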
STAT1 blocker: STAT1 signaling inhibition; inhibition, % at 5.5 µM; hit rate 0.35% among 200,000; AID 920; NIH 3T3 STAT1-luciferase reporter, IFN-gamma, luminescence;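 active = inhibition above a set limit, the mean inhibition across all tested compounds plus 3 SD, cut at about 34% in these data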;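 also: 0% = IFN-gamma with DMSO and 100% = IFN-gamma with 300 µM nifuroxazide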
Active calls of the source: *; x = not tested or not shown.

SMILES	C8 TRAIL sens	STAT3 inh	STAT3 act	PPC-1+TRAIL kill	STAT1 blocker
O=C(Nc1ccncc1)C1CCN(S(=O)(=O)c2cccs2)CC1	-8.1	5.1	97.7	2.1	9.5
CCC(=O)Nc1cccc(-c2ccc(N3CCC(C)CC3)nn2)c1	93.9*	x	x	x	x
O=C(O)c1cccc(COc2ccc(CO)cc2Cl)c1	66.8*	x	x	32.4	x
COc1ccc(-c2cc(C(F)(F)F)nc(S(C)(=O)=O)n2)cc1	-9.1	1.5	96.3	-33.2	30.2
CCN(CC)CCn1c2ccccc2c2cnc(N)c(C#N)c21	8.9	-73.5	168.7*	17.4	-83.1
Cc1cnc(C(=O)OCC(=O)NCc2ccc3c(c2)OCO3)cn1	-4.2	-0.6	102.5	10.2	3.5
CCCCOc1c(Br)cc(CNCCCN2CCOCC2)cc1OC	8.5	x	x	x	x
CC(C)(CN1CCc2ccccc2C1)NS(=O)(=O)c1ccc(Cl)cc1	-9.4	x	x	7.2	x
COc1cc(OC)cc(-c2nc3cc(C)ccc3o2)c1	25.7	-80.2	171.0*	28.7	-69.2
C#CCN(C[C@@H]1[C@@H](OC(=O)Nc2cccs2)[C@@H](OC(=O)Nc2cccs2)Cn2c(=O)ccc(=O)n21)S(=O)(=O)c1ccc(C)cc1	86.2*	x	x	x	x
Cc1cccc(C2c3[nH]c4ccccc4c3CCN2C(=O)c2ocnc2C)n1 (stereo not given)	-3.1	-26.6	124.8	14.5	11.5
O=C(OCC(=O)N(C1CCCCC1)C1CCCCC1)c1ccc(Cl)nc1	-6.0	x	x	x	x
O=C(Nc1ccc2c(c1)OCO2)c1ccc2sc([C@H]3C[C@H](O)[C@@H](CO)O3)nc2c1	4.9	x	x	x	x
CN=C(c1ccco1)n1c(=S)nc(-c2ccco2)n(C)c1=S	-1.4	-35.5	134.9*	-4.8	-3.1
CN(C(=O)CSc1nc2sc3c(c2c(=O)n1C)CCC3)C1CCS(=O)(=O)C1 (stereo not given)	-0.1	x	x	x	x
Cn1nccc1C(=O)Oc1cccc(/C=N/NC(=O)c2ccccc2O)c1	53.0*	37.5	70.7	35.5	-6.5
Cc1cc(N/N=C/c2ccc(O)cc2O)nc(-n2nc(C)cc2C)n1	35.6	12.9	85.4	55.0*	-2.9
CCCCCCC[N+](CC)(CC)CCCCc1ccc(Cl)cc1	56.6*	x	x	x	x
O=C(NOC(=O)c1ccccc1)c1ccccc1	20.9	x	x	10.2	x
Cc1nn(-c2ccccc2)c(C)c1-c1cc(C(=O)N/N=C/c2ccc(O)cc2)[nH]n1	49.6*	x	x	2.8	x
Cc1c(CCCl)c(Cl)n2c(nc3ccccc32)c1C#N	88.3*	x	x	x	x
COc1ccc(C)cc1N(C(=O)c1cccc(F)c1)c1nc2ccccc2s1	2.6	-34.9	133.8*	-3.7	-5.0
Cc1ccc(/C=N/Nc2cn[nH]c(=O)n2)o1	-11.3	1.6	100.6	5.7	-5.9
O=C(Nc1cc(C(F)(F)F)cc(C(F)(F)F)c1)Nc1cnn(-c2ccc([N+](=O)[O-])cc2)c1C(F)(F)F	47.1*	x	x	16.8	x
CCc1ccc2nc(N(CCCN(C)C)C(=O)c3ccc(C(=O)c4ccccc4)cc3)sc2c1	62.3*	x	x	x	x
SMILES	C8 TRAIL sens	STAT3 inh	STAT3 act	PPC-1+TRAIL kill	STAT1 blocker
CN(C)/C=C1\C(=O)Nc2ccccc21	-1.9	-31.8	134.7*	15.7	5.6
CCN(CC)CCC(=O)N1C/C(=C/c2ccccc2)C(=O)/C(=C\c2ccccc2)C1	92.8*	x	x	x	x
O=C1c2ccccc2S(=O)(=O)c2cc(N3CCOCC3)ccc21	66.4*	x	x	x	x
COC(=O)C12OCC34C(CC5C(C)=C(O)C(=O)CC5(C)C3C(O)C1O)OC(=O)C(OC(=O)C=C(C)C)C24 (stereo not given)	64.9*	x	x	x	x
Cc1nc(Cc2ccccc2)sc1CC#N	-21.1	x	x	x	x
CCOC(=O)c1sc2nc3c(SCC(=O)O)cc(C(=O)c4ccccc4O)cn3c(=O)c2c1C	53.3*	24.0	83.3	20.7	4.5
CCN(C(=O)CSc1nncn1-c1ccccc1)C1CCS(=O)(=O)C1 (stereo not given)	-6.4	x	x	x	x
CCOC(=O)CS(=O)(=O)c1ccccc1	1.3	-3.2	104.9	16.4	-4.9
COc1cc2nc(N(CCCN(C)C)C(=O)c3ccc(S(=O)(=O)N4CCc5ccccc5C4)cc3)sc2cc1OC	-0.7	x	x	x	x
Cc1cc2c(cc1C)-n1nnnc1C(N(C)Cc1ccccc1)C(=O)N2 (stereo not given)	24.8	x	x	x	x
COc1ccc(OC)c2sc(N(CCN(C)C)C(=O)/C=C/c3cccs3)nc12	93.3*	x	x	x	x
Cn1c(=N)n(CC(=O)c2ccc(Br)cc2)c2ccccc21	35.1	x	x	x	x
O=[N+]([O-])c1c(Nc2ccccc2O)cc(Cl)c2nonc12	70.7*	x	x	x	x
C/C(=N\Nc1nc2ccccc2s1)c1cccs1	66.9*	-14.4	109.3	43.1	-65.0
C=CCn1c(SCC(=O)Nc2ccc(N3CCOCC3)cc2)nnc1-c1ccco1	-0.5	x	x	x	x
O=C1C2C3C=CC(C3)C2C(=O)N1c1ccc(N2CCN(c3ccccn3)CC2)c([N+](=O)[O-])c1 (stereo not given)	-0.3	14.8	90.6	9.8	8.7
Cc1ccc(S(=O)(=O)N(C)CC(=O)N2CCN(Cc3ccc4c(c3)OCO4)CC2)cc1	11.3	x	x	x	x
CCN(CC)c1ccc(N=Cc2ccc([N+](=O)[O-])o2)cc1	2.6	6.2	95.5	53.0*	3.4
O=C(Nc1cccc(O)c1)c1cc(-c2ccc3c(c2)OCO3)on1	92.5*	x	x	x	x
CCCCC(=O)Nc1ccc(C2C(=O)c3ccccc3C2=O)cc1	48.4*	x	x	x	x
CCOc1ccc(NC(=O)c2ccccn2)cc1	90.6*	98.1*	15.8	87.3*	59.2*
CCCCCCSc1cc(-c2nc3ccc(C)cn3c2NCc2ccccc2)ccc1OC	28.9	x	x	x	x
COC(=O)c1ccc(-c2nc(-c3cccs3)no2)cc1	58.3*	90.6*	29.8	34.5	52.2*
CN(C)C=Nc1ncc2c3ccccc3n(CCN(C)C)c2c1C#N	-3.3	-1.5	102.0	-9.9	-8.9
CCCN1C(=O)C(O)(c2c(C)[nH]c3ccccc23)c2ccccc21 (stereo not given)	-3.0	x	x	-7.6	x
SMILES	C8 TRAIL sens	STAT3 inh	STAT3 act	PPC-1+TRAIL kill	STAT1 blocker
Cn1cc(/C=N/n2cnc3scc(-c4ccc(Cl)cc4)c3c2=O)c2ccccc21	35.2	-40.0	134.8*	10.4	0.1
CCn1c(C)cc(/C=C2/SC(=O)N(C(C)C(=O)OC)C2=O)c1C (stereo not given)	30.3	x	x	22.4	x
CCOC(=O)c1c(N)sc(C(=O)Nc2ccccc2)c1C	63.2*	40.7	67.0	46.2	-8.3
COc1ccccc1N(C(=O)CCl)c1cn(C(C)=O)c2ccccc12	92.5*	x	x	22.6	x
O=C(NC1CCCCC1)c1n[nH]c2c1CCCCC2	77.6*	x	x	x	x
CC1=NC(=O)C(N=Nc2cccc3ccccc23)N1c1ccccc1 (stereo not given)	x	-67.5	158.8*	x	4.4
Cc1nc2nc(C)n(CCN3CCOCC3)c(=O)c2c(-c2cccc([N+](=O)[O-])c2)c1C(=O)CCCCCCCCCCN1CCC(c2ccccc2)(c2ccccc2)CC1	91.9*	x	x	x	x
CCCCOCCCNc1ncnc2c1[nH]c1ccccc12	27.3	56.3*	55.0	28.2	41.3*
CSCCC(NC(=O)c1cccc([N+](=O)[O-])c1)C(=O)OCC(=O)N1CCCC1=O (stereo not given)	-5.2	x	x	x	x
COc1cccc2sc(N(C)c3ccccc3)nc12	60.0*	43.2	65.9	39.1	-54.8
Cc1ccc(Nc2ccccc2)cc1	-2.9	7.4	96.0	13.9	4.9
COc1ccc(C(=O)Nc2ccccc2C(=O)N/N=C/c2cccc3ccccc23)cc1	95.1*	80.1*	31.7	89.6*	38.8*
